Molecules are shown by their SMILES. pIC50: −log10 of the molar value. The source made the active and inactive calls. The rule behind the calls is not given here.

Assay [1] deals with HL-60. Briefly: Induction of apoptosis in human HL60 cells assessed as induction of PARP1 cleavage after 24 hrs by Western blot. Type of assay: functional, cell-based. The method in brief: (§1)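 About 7×10^5 exponentially growing HL-60 cells were treated at 37 °C for 6 or 24 h. Lysates in Hepes/NaCl/NP-40 buffer with protease inhibitors were cleared at 10 000g. 50 µg protein was run on 7.5% SDS-PAGE and probed with anti-PARP-1 (1:1000), with ECL detection. The 85 kDa fragment versus the 116 kDa intact band was the apoptosis marker.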

The subject of assay [2] is HL-60. As to the kind of experiment: Induction of apoptosis in human HL60 cells assessed as induction of PARP1 cleavage after 6 hrs by Western blot. Format: functional, cell-based. In outline:
as §1

The subject of assay [3] is HL-60. As to the kind of experiment: Induction of apoptosis in human HL60 cells assessed as fold increase in caspase 3 activation at 30 uM relative to control. Type of assay: functional. In outline:
(§2)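 HL-60 cells were exposed for 12 h to 1–30 µM. Lysates were made in Hepes pH 7.4/DTT/CHAPS buffer and protein was measured by Bradford. About 20 µg protein was incubated at 37 °C with DEVD-pNA (caspase-3) or IETD-pNA (caspase-8). Net A405 increase was expressed as fold over untreated control, in duplicate.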

For assay [4], the system named is HL-60. Briefly: Induction of apoptosis in human HL60 cells assessed as cytochrome release at 10 uM by Western blot. Format: functional, cell-based. In outline:
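Exponentially growing HL-60 cells were treated for 6 h. The cytosolic fraction was obtained by hypotonic sucrose-buffer swelling on ice, needle lysis, a 1000g spin, then 105 000g for 45 min at 4 °C. 50 µg cytosolic protein was run on SDS/15% PAGE and immunoblotted with anti-cytochrome c (1:250), with ECL detection.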

The subject of assay [5] is HL-60. Briefly: Induction of apoptosis in human HL60 cells at 30 uM after 12 hrs by Hoechst 33258 staining based fluorescence microscopy. Format: functional. The method in brief: (§3)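 HL-60 cells were treated for 12 h at 10–30 µM, with 10 µM etoposide as positive control. Cells were fixed in 3% paraformaldehyde for 10 min, then stained with 10 µg/mL Hoechst 33258 for 30 min at 37 °C. Nuclei with condensed or fragmented chromatin were scored as apoptotic, counting ≥500 cells per sample, in triplicate.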

The subject of assay [6] is HL-60. Briefly: Induction of apoptosis in human HL60 cells assessed as morphological changes after 12 hrs by Hoechst 33258 staining based fluorescence microscopy. Type of assay: functional, cell-based. The method in brief: as §3
Assay [7] concerns HL-60. As to the kind of experiment: Induction of apoptosis in human HL60 cells assessed as morphological changes at 30 uM after 12 hrs by Hoechst 33258 staining based fluorescence microscopy. Type of assay: functional, cell-based. In outline: as §3
The subject of assay [8] is HL-60. As to the kind of experiment: Cytotoxicity against human HL60 cells after 72 hrs by MTT assay. Format: functional, cell-based. As to conditions: HL-60, 72 h. In outline: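 HL-60 cells kept in RPMI-1640 with 10% heat-inactivated FBS at 37 °C and 5% CO2, resuspended in fresh medium 24 h before treatment. Cells at 1×10^4/well were exposed continuously to a concentration series for 72 h at 37 °C, with final DMSO ≤0.5%. Read-out was MTT reduction at OD 570 nm as % of DMSO control. IC50 was curve-fitted for each experiment; points were triplicates.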
On the technique in general: Tetrazolium assays rely on reduction of a dye to a coloured formazan, in cell work by metabolically active cells.

The subject of assay [9] is HL-60. As to the kind of experiment: Induction of apoptosis in human HL60 cells assessed as fold increase in caspase 8 activation at 10 uM relative to control. Format: functional. In outline: as §2
The test system of assay [10] is HL-60. Briefly: Induction of apoptosis in human HL60 cells assessed as induction of DNA cleavage at 10 uM after 12 hrs by gel electrophoresis. Format: functional, cell-based. The method in brief:
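HL-60 cells (1×10^6) were lysed in Tris pH 8.0/EDTA/0.5% SDS with RNase A for 1 h at 37 °C, then proteinase K for 2 h at 50 °C. DNA was phenol-chloroform extracted and run on 2% agarose with ethidium bromide staining. The legend gives 24 h treatment while the text gives 12 h.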

Take `COc1ccc(-c2oc3c(C)c(O)c(C)c(O)c3c(=O)c2OC)cc1`: the result in the assay with HL-60 [1], in the assay on HL-60 [2], in the assay on HL-60 [4], in the assay with HL-60 [7] and with HL-60 [10] was Active. Further, the results for the “fold change (FC)” value with HL-60 [3] and in the assay on HL-60 [9] were 1.9 and 3.7, respectively. Besides, the values for the Activity in the assay with HL-60 [5] and in the assay with HL-60 [6] were 47.8% and “Dose-dependent effect”, respectively. Moreover, the pIC50 with HL-60 [8] was 5.77.

For the compound `COc1c(-c2ccc(O)cc2)oc2c(C)c(O)c(C)c(O)c2c1=O`, the outcome with HL-60 [1], in the assay on HL-60 [4], with HL-60 [7] and in the assay with HL-60 [10] was Active. For the same compound, the Activity was 26.6% in the assay with HL-60 [5] and “Dose-dependent effect” with HL-60 [6]. Further, the pIC50 in the assay with HL-60 [8] was 5.13.

Broadly, the pIC50 is −log10 of the IC50, conventionally taken in molar units. A low value points to a large IC50.

The record behind these values is ChEMBL document CHEMBL1151161, “Isolation from Eucalyptus occidentalis and identification of a new kaempferol derivative that induces apoptosis in human myeloid leukemia cells” (J Nat Prod, 2004).
